Results on 25 compounds are retold here after ChEMBL document CHEMBL1770092, “Novel N-chloroheterocyclic antimicrobials” (Bioorg Med Chem Lett, 2011).

SMILES strings stand for the structures. Values after ≈ are worked out from the molar mass of the structure shown. Bounds are passed on as bounds.

In one series the test system is Escherichia coli. The series is described as follows: Antibacterial activity against Escherichia coli ATCC 25922 after 1 hr by modified CLSI M26-A method. Type of series: functional. Conditions: ATCC 25922, 1 h. An outline of the steps: (§1)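 Minimum bactericidal or fungicidal concentration (µg/mL) by modified CLSI M26-A: isotonic buffered saline at pH 4 replaces Mueller–Hinton broth because chlorine reacts with broth components, and exposure is shortened from 24 h at 35 °C to 1 h at room temperature.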

In a further series the test system is Staphylococcus aureus. Briefly: Antibacterial activity against Staphylococcus aureus ATCC 29213 after 1 hr by modified CLSI M26-A method. To be noted: ATCC 29213, 1 h. Type of series: functional. In short, it runs like this: as §1
Another series has as its system Candida albicans. The series is described as follows: Antifungal activity against Candida albicans ATCC 10231 after 1 hr by modified CLSI M26-A method. Conditions: ATCC 10231, 1 h. In kind it is functional. An outline of the steps:
as §1

A short description of series [1]: Stability of the compound assessed as half life in aqueous buffer at 40 degC.

Usually MBC stands for the lowest tested concentration that kills the bacteria rather than only halting them. Low values mean greater bactericidal potency, high ones weaker bactericidal potency. For orientation: MFC means the smallest concentration meeting the test's criterion for killing the fungus. A high value points to weaker fungicidal potency. One may read the half-life as how long it takes for the measured level to halve. Regarding `CC1(C)CS(=O)(=O)CC(C)(C)N1Cl`, the MBC turned out to be 2 µg/mL (≈ 8.86 µM) in the series on Escherichia coli and 1 µg/mL (≈ 4.43 µM) against Staphylococcus aureus. This compound also gave an MFC in the series on Candida albicans of 128 µg/mL (≈ 567 µM). In addition, the half-life in series [1] was more than 113 days.

As for `CC1(C)C(=O)N(CCS(=O)(=O)[O-])C(=O)N1Cl.[Na+]`, the MBC with Escherichia coli and in the series on Staphylococcus aureus was 128 µg/mL each time. Also, the MFC with Candida albicans is 128 µg/mL. The half-life in series [1] is 65 days.

As for `CC1(C)C(=O)N(CCCS(=O)(=O)[O-])C(=O)N1Cl.[Na+]`, the values for the MBC against Escherichia coli and against Staphylococcus aureus were 16 µg/mL and 32 µg/mL, respectively. This compound yielded an MFC against Candida albicans of more than 256 µg/mL. Besides, the half-life in series [1] is more than 14 days.

With `CC1(C)C(=O)N(CCC[N+](C)(C)C)C(=O)N1Cl.[Cl-]`, the MBC is 128 µg/mL against Escherichia coli and more than 128 µg/mL against Staphylococcus aureus. This compound gave a minimum fungicidal concentration (MFC) against Candida albicans of more than 1020 µg/mL. Besides, the half-life in series [1] is 4 days.

As for `CC1(C)C(=O)N(CCCCC[N+](C)(C)C)C(=O)N1Cl.[Cl-]`, the MBC against Escherichia coli and in the series on Staphylococcus aureus was 128 µg/mL in each case. The compound also came in with an MFC against Candida albicans of more than 1020 µg/mL. The half-life in series [1] is 22 days.

Consider `CC1(C)C(=O)N(CC[n+]2ccccc2)C(=O)N1Cl.[Cl-]`, for which, in series [1], the half-life was 4 days.

For the compound `CC1(C)C(=O)N(CCS(=O)(=O)CCCS(=O)(=O)[O-])C(=O)N1Cl.[Cs+]`, the MBC in the series with Escherichia coli is 256 µg/mL; against Staphylococcus aureus it was more than 256 µg/mL. Besides, the MFC in the series on Candida albicans is more than 256 µg/mL. Further, the half-life in series [1] is more than 7 days.

In the case of `CN1C(=O)N(Cl)C(C)(C[N+](C)(C)C)C1=O.[Cl-]` (stereo not drawn), the MBC is 16 µg/mL with Escherichia coli and 64 µg/mL in the series with Staphylococcus aureus. The compound further gave an MFC against Candida albicans of more than 256 µg/mL. Also, the half-life in series [1] was 5 days.

Consider `CC1(C)C(=O)N(CCS(=O)(=O)[O-])CC(=O)N1Cl.[Na+]`, for which the MBC in the series on Escherichia coli and in the series with Staphylococcus aureus was 128 µg/mL in each case. Further, the MFC against Candida albicans was more than 256 µg/mL. Moreover, in series [1], the half-life was 90 days.

Consider `CC1(C)C(=O)N(CCO)CC(=O)N1Cl`, for which the half-life in series [1] was less than 1 days.

For the compound `CC1(C)CC(CCO)OC(=O)N1Cl` (stereo not drawn), in series [1], the half-life is more than 14 days.

Turning to `CC1(C)CN(CCS(=O)(=O)[O-])C(=O)N1Cl.[Na+]`, the MBC is 32 µg/mL in the series on Escherichia coli and 64 µg/mL with Staphylococcus aureus. The MFC in the series with Candida albicans was more than 256 µg/mL. For the same compound, the half-life in series [1] was more than 92 days.

On to `CC1(C)CN(CCS(=O)(=O)CCCS(=O)(=O)[O-])C(=O)N1Cl.[Cs+]`, for which the values for the MBC with Escherichia coli and against Staphylococcus aureus were 64 µg/mL and 32 µg/mL, respectively. Further, the half-life in series [1] was more than 112 days.

As to `CC(=O)[O-].CC1(C)CN(CC[N+](C)(C)C)C(=O)N1Cl`, the values for the MBC in the series with Escherichia coli and with Staphylococcus aureus were 512 µg/mL and 128 µg/mL, respectively. Also, the half-life in series [1] is 126 days.

`CN1CC(C)(CO)N(Cl)C1=O` (stereo not drawn): the MBC against Escherichia coli and against Staphylococcus aureus was 16 µg/mL (≈ 89.6 µM) throughout. For the same compound, the MFC with Candida albicans stood at 8 µg/mL (≈ 44.8 µM). Besides, in series [1], the half-life is more than 58 days.

With `CC1(C)CC([N+](C)(C)C)CC(C)(C)N1Cl.[Cl-]`, the values for the minimal bactericidal concentration (MBC) against Escherichia coli and in the series with Staphylococcus aureus were 16 µg/mL and 8 µg/mL, respectively. In the series on Candida albicans, the MFC was 256 µg/mL. The half-life in series [1] was 28 days.

Turning to `CC1(C)CC(O)CC(C)(C)N1Cl`, the MBC against Escherichia coli was 1 µg/mL (≈ 5.22 µM); against Staphylococcus aureus, 4 µg/mL (≈ 20.9 µM). Moreover, in the series on Candida albicans, the MFC is 32 µg/mL (≈ 167 µM). In addition, the half-life in series [1] is 32 days.

In the case of `CC1(C)CC(=O)CC(C)(C)N1Cl`, the values for the MBC in the series with Escherichia coli and against Staphylococcus aureus were 1 µg/mL (≈ 5.27 µM) and 2 µg/mL (≈ 10.5 µM), respectively. The same compound came in with an MFC against Candida albicans of 32 µg/mL (≈ 169 µM). Moreover, the half-life in series [1] was less than 1 days.

In the case of `CC1(C)CN(CCO)C(=O)C(C)(C)N1Cl`, the values for the MBC against Escherichia coli and in the series on Staphylococcus aureus were 1 µg/mL (≈ 4.26 µM) and 2 µg/mL (≈ 8.52 µM), respectively. In addition, the MFC against Candida albicans was determined as 8 µg/mL (≈ 34.1 µM).

For the compound `CC1(C)C(=O)N(CCS(=O)(=O)[O-])C(=O)C(C)(C)N1Cl.[Na+]`, the MBC in the series with Escherichia coli and in the series with Staphylococcus aureus was 128 µg/mL each time. Moreover, the MFC against Candida albicans is more than 256 µg/mL. The half-life in series [1] is 90 days.

As to `CC1(C)C(=O)N(CCCCO)C(C)(C)N1Cl`, the MBC in the series on Escherichia coli and against Staphylococcus aureus was 2 µg/mL (≈ 8.04 µM) in each case. For the same compound, the MFC against Candida albicans came to 256 µg/mL (≈ 1030 µM). Further, the half-life in series [1] is more than 92 days.

`CC1(C)C(=O)N(CCCS(=O)(=O)[O-])C(C)(C)N1Cl.[Na+]`: the MBC amounted to 4 µg/mL against Escherichia coli and 16 µg/mL in the series with Staphylococcus aureus. This compound had an MFC against Candida albicans of 16 µg/mL. The half-life in series [1] is more than 249 days.

As to `CC1(C)C(=O)N(CCCCS(=O)(=O)[O-])C(C)(C)N1Cl.[Na+]`, the MBC stood at 16 µg/mL against Escherichia coli and 8 µg/mL against Staphylococcus aureus. Moreover, the MFC against Candida albicans was determined as 32 µg/mL. Besides, the half-life in series [1] was more than 84 days.

With `CC1(C)C(=O)N(CCC[N+](C)(C)C)C(C)(C)N1Cl.[Cl-]`, the MBC against Escherichia coli was 4 µg/mL; against Staphylococcus aureus, 2 µg/mL. Moreover, in the series on Candida albicans, the MFC worked out at 32 µg/mL. Also, in series [1], the half-life is 111 days.

In the case of `CC1(C)C(=O)N(CCCCC[N+](C)(C)C)C(C)(C)N1Cl.[Cl-]`, the minimum bactericidal concentration (MBC) against Escherichia coli and in the series on Staphylococcus aureus was 2 µg/mL in each case. For the same compound, the MFC against Candida albicans stood at 16 µg/mL. In addition, the half-life in series [1] is more than 160 days.
